# According to ChEMBL document CHEMBL1141245, “Discovery of novel 1-arylmethyl pyrrolidin-2-yl ethanol amines as calcium-sensing receptor antagonists” (Bioorg Med Chem Lett, 2005):
# Molecular target: T1, Extracellular calcium-sensing receptor (Homo sapiens, UniProt P41180)
# T1 sequence (P41180 whole entry): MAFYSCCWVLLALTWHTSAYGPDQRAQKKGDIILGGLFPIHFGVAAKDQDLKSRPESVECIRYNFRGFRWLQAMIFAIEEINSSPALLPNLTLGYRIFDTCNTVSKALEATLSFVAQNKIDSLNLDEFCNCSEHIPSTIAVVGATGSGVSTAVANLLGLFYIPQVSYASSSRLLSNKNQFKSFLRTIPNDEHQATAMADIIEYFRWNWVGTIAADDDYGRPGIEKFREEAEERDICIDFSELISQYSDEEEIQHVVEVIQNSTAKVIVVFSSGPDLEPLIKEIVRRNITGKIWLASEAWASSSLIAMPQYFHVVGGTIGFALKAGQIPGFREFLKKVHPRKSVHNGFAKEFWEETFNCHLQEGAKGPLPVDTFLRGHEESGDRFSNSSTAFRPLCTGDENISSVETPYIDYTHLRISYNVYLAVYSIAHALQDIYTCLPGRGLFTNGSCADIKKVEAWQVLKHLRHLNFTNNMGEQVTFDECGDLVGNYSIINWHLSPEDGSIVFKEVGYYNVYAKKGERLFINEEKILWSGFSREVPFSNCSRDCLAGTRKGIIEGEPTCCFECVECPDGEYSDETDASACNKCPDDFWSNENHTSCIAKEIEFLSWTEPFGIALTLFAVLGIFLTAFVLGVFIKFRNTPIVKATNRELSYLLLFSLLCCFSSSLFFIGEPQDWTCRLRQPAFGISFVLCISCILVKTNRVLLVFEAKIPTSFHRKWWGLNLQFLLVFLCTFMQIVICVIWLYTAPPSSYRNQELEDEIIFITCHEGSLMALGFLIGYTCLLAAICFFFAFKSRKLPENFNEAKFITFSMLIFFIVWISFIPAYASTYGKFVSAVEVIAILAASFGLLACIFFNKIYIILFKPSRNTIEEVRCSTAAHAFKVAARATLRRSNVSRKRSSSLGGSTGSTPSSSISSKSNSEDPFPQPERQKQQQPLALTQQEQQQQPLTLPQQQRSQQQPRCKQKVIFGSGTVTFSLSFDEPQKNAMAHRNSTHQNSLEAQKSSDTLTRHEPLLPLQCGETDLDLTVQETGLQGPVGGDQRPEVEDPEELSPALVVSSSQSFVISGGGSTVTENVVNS
# Assay: Inhibition of intracellular calcium release in human TT cells containing calcium-sensing receptor by FLIPR
# Format: functional, cell-based
# Procedure, shortened: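 Fluorescence-based intracellular Ca2+ mobilization, read on FLIPR, in human TT cells carrying endogenous calcium-sensing receptor. IC50 values are means of two experiments.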
row,IC50,Structure (SMILES)
1,50 nM,CC(C)(Cc1ccc2ccccc2c1)NC[C@@H](O)COc1cccc(Cl)c1C#N
2,160 nM,CC(C)(Cc1ccc2ccccc2c1)NC[C@@H](O)[C@H]1CCCN1Cc1ccccc1[N+](=O)[O-]
3,600 nM,CC(C)(Cc1ccc(F)cc1)NC[C@@H](O)COc1cccc(Cl)c1C#N
4,250 nM,CC(C)(Cc1ccc2ccccc2c1)NC[C@@H](O)[C@H]1CCCN1Cc1ccc(C#N)cc1
5,880 nM,CC(C)(Cc1ccc2ccccc2c1)NCCCOc1cccc(Cl)c1C#N
6,1270 nM,CC(C)(Cc1ccc2ccccc2c1)NC[C@H](O)[C@H]1CCCN1Cc1ccccc1C#N
7,4600 nM,N#Cc1c(Cl)cccc1OC[C@H](O)CNc1ccc2ccccc2c1
8,360 nM,CC(C)(Cc1ccc2ccccc2c1)NC[C@@H](O)[C@H]1CCCN1Cc1cccc(F)c1F
9,3300 nM,CC(C)(Cc1ccc(F)cc1)NC[C@@H](O)COc1ccc(OC(F)(F)F)cc1
10,750 nM,CC(C)(Cc1ccc2ccccc2c1)NC[C@@H](O)[C@H]1CCCN1Cc1cccc(F)c1
11,240 nM,CC(C)(Cc1ccc2ccccc2c1)NC[C@@H](O)[C@H]1CCCN1Cc1cccc(Cl)c1C#N
12,140 nM,CC(C)(Cc1ccc2ccccc2c1)NC[C@@H](O)[C@H]1CCCN1Cc1cccc([N+](=O)[O-])c1
13,30 nM,CC(C)(Cc1ccc2ccccc2c1)NC[C@@H](O)COc1ccccc1C#N
14,2840 nM,CC(C)(Cc1nc2ccccc2[nH]1)NC[C@@H](O)[C@H]1CCCN1Cc1cccc(C#N)c1
15,440 nM,CC(C)(Cc1cc2ccccc2[nH]1)NC[C@@H](O)[C@H]1CCCN1Cc1cccc(C#N)c1

# More lines, now with the values behind:
row,Structure (SMILES),IC50
1,CC(C)(Cc1ccc(F)cc1)NC[C@@H](O)CSc1cccc(Cl)c1Cl,6180 nM
2,CC(C)(Cc1ccc2ccccc2c1)NC[C@@H](O)[C@H]1CCCN1Cc1cccc(F)c1O,140 nM
3,CC(C)(Cc1ccc2ccccc2c1)NC[C@@H](O)[C@H]1CCCN1Cc1ccc([N+](=O)[O-])cc1,790 nM
4,CC(C)(Cc1ccc2ccccc2c1)NC[C@@H](O)[C@H]1CCCN1Cc1cccc(C#N)c1,190 nM
5,CC(C)(Cc1cc2ccccc2s1)NC[C@H](O)COc1ccccc1C#N,60 nM
6,CC(C)(Cc1csc2ccccc12)NC[C@@H](O)[C@H]1CCCN1Cc1cccc(C#N)c1,1000 nM
7,CC(C)(Cc1ccccc1)NC[C@H](O)COc1ccccc1S(C)(=O)=O,9430 nM
8,CC(C)(Cc1ccc2ccccc2c1)NC[C@@H](O)[C@H]1CCCN1Cc1cccc(O)c1,1160 nM
9,CC(C)(Cc1ccc2ccccc2c1)NC[C@H](O)COc1cccc(Cl)c1C#N,50 nM
10,CC(C)(Cc1cc2ccccc2s1)NC[C@@H](O)[C@H]1CCCN1Cc1cccc(C#N)c1,270 nM
11,CC(C)(Cc1ccc2ccccc2c1)NC[C@@H](O)[C@H]1CCCN1Cc1ccccc1C#N,340 nM
12,COc1cccc(CN2CCC[C@@H]2[C@H](O)CNC(C)(C)Cc2ccc3ccccc3c2)c1O,1560 nM
13,CC(C)(Cc1ccc2ccccc2c1)NC[C@@H](O)[C@H]1CCCN1Cc1cccc(C(=O)O)c1,6840 nM
14,CC(C)(Cc1ccc2ccccc2c1)NC[C@@H](O)[C@H]1CCCN1Cc1ccccc1O,970 nM
15,COc1ccc(CC(C)(C)NC[C@H](O)COc2cccc(OC)c2)cc1,1390 nM
16,CC(C)(Cc1ccc2ccccc2c1)NC[C@@H](O)[C@H]1CCCN1Cc1cccc(Br)c1,1570 nM
17,COc1cccc(CN2CCC[C@@H]2[C@H](O)CNC(C)(C)Cc2ccc3ccccc3c2)c1,1190 nM
18,COc1ccc(CC(C)(C)NC[C@@H](O)[C@H]2CCCN2Cc2cccc(C#N)c2)cc1,2670 nM
19,CN(C[C@@H](O)COc1cccc(Cl)c1C#N)C(C)(C)Cc1ccc2ccccc2c1,270 nM
20,CC(C)(Cc1cc2ccccc2[nH]1)NC[C@H](O)COc1ccccc1C#N,100 nM
21,CC(C)(Cc1ccc2ccccc2c1)NC[C@@H](O)[C@H]1CCCN1Cc1cccc([N+](=O)[O-])c1O,140 nM
22,N#Cc1c(Cl)cccc1OC[C@H](O)CNCCc1ccc2ccccc2c1,3860 nM
23,CC(C)(Cc1nc2ccccc2s1)NC[C@@H](O)[C@H]1CCCN1Cc1cccc(C#N)c1,1350 nM
24,CC(C)(Cc1ccc2ccccc2c1)NC[C@@H](O)[C@H]1CCCN1C(=O)c1cccc(C#N)c1,8430 nM
25,CC(C)(Cc1ccc2ccccc2c1)NC[C@@H](O)[C@H]1CCCN1Cc1cccc(-c2ccccc2)c1,2470 nM
26,COc1ccc(CC(C)(C)NCC(O)COc2ccc(S(C)(=O)=O)c(C)c2)cc1 (centres undefined),11400 nM

# Molecular target: T2, Extracellular calcium-sensing receptor (Rattus norvegicus, UniProt P48442)
# T2 sequence (P48442 whole entry): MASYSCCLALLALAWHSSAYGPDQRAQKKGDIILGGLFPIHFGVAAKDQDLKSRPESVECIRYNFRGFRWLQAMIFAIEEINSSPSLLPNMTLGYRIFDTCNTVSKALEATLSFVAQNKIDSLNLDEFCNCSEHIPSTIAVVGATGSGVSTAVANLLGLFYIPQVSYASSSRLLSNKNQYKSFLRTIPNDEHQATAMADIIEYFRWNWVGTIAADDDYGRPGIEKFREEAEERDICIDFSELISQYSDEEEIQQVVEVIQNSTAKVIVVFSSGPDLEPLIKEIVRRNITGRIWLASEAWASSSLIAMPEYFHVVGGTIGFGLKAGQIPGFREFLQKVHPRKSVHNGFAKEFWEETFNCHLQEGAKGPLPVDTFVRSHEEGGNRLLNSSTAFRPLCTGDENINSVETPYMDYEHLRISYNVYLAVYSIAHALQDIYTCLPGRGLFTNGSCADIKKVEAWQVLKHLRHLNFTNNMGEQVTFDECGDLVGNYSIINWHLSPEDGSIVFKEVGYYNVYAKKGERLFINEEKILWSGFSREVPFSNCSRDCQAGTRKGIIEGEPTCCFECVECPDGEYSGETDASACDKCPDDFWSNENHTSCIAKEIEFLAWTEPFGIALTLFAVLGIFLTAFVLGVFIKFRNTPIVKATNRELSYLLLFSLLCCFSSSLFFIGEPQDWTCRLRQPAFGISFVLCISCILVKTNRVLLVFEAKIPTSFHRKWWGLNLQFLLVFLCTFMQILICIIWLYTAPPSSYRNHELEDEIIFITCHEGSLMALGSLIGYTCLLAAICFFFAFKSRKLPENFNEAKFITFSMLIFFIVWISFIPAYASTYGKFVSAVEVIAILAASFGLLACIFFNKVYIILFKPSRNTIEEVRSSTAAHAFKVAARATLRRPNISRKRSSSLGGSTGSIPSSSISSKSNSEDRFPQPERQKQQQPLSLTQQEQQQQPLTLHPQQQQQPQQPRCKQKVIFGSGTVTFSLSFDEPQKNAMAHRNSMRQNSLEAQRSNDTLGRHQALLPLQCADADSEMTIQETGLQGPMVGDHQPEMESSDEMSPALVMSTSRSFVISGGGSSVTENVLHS
# Assay: Inhibition of extracellular calcium-induced inositol triphosphate generation in rat MTC cells expressing calcium-sensing receptor
# Format: functional, cell-based
row,IC50,Structure (SMILES)
1,530 nM,CC(C)(Cc1ccc2ccccc2c1)NC[C@@H](O)COc1cccc(Cl)c1C#N
2,2560 nM,CC(C)(Cc1ccc2ccccc2c1)NC[C@@H](O)[C@H]1CCCN1Cc1cccc(F)c1O
3,2200 nM,CC(C)(Cc1ccc2ccccc2c1)NC[C@@H](O)[C@H]1CCCN1Cc1cccc(C#N)c1
